# According to ChEMBL document CHEMBL3244366, “Synthesis and biochemical evaluation of inhibitors of estrogen biosynthesis” (J Med Chem, 1978):
# Legend:
# Aromatase [1] = biological target: T1, Aromatase (Homo sapiens, UniProt P11511); assay: Inhibition of human placental microsomal aromatase assessed as inhibition of [C14]estrone/[C14]estradiol formation using 1.25 uM [C14]androstenedione substrate at 6.25 uM by liquid scintillation counting
# T1 sequence (P11511 whole entry): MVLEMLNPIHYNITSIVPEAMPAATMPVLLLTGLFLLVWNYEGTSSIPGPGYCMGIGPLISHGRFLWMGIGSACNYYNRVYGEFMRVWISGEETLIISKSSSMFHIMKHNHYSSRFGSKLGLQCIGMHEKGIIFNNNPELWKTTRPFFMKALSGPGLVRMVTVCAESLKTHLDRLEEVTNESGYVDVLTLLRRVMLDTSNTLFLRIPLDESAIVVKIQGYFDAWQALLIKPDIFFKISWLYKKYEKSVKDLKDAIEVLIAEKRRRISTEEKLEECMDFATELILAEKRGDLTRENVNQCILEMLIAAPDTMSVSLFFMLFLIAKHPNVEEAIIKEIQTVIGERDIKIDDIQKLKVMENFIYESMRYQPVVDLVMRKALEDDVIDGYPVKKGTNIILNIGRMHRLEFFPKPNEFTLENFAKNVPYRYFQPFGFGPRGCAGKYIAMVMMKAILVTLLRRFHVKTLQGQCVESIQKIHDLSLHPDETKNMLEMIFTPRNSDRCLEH
# Outline: (§1)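 Screen, run in duplicate: [14C]androstenedione 1.25 μM with inhibitor at 6.25 or 12.5 μM, human placental microsomes (0.25 mg protein/3.0 mL), NADPH-generating system (NADP+ 1.71 mM, glucose 6-phosphate 2.85 mM, G6PDH) in 0.1 M phosphate pH 7.0. 5 min preincubation, then 15.0 min at 37 °C; estrogens separated on alumina TLC and counted; expressed as percent inhibition versus uninhibited controls.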
# Aromatase [2] = biological target: T1, Aromatase; assay: Competitive inhibition of human placental microsomal aromatase assessed as [C14]estrone/[C14]estradiol formation using [C14]androstenedione substrate by liquid scintillation counting
# Outline: (§2)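 Twice-washed human term placental microsomes (0.25 mg protein) in 3.5 mL 0.1 M sodium phosphate pH 7.0 with NADP+ 1.71 mM, glucose 6-phosphate 2.85 mM, G6PDH 1.0 unit; [14C]androstenedione 0.075–0.515 μM plus one inhibitor level; 37 °C, 8.0 min (<10% product). Estrogens extracted with ethyl acetate, alumina TLC, counted; duplicates; apparent Ki and inhibition type from weighted Lineweaver-Burk.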
# Aromatase [3] = biological target: T1, Aromatase; assay: Apparent inhibition of human placental microsomal aromatase assessed as [C14]estrone/[C14]estradiol formation using 0.075 to 0.515 uM [C14]androstenedione substrate by liquid scintillation counting; conditions: read-out: Ki(app); outline: as §2
# Aromatase [4] = biological target: T1, Aromatase; assay: Inhibition of human placental microsomal aromatase assessed as inhibition of [C14]estrone/[C14]estradiol formation using 1.25 uM [C14]androstenedione substrate at 12.5 uM by liquid scintillation counting; outline: as §1
SMILES,inhibition at 6.25 µM (Aromatase [1]),inhibition (INH) (Aromatase [2]),Ki (Aromatase [3]),inhibition at 12.5 µM (Aromatase [4])
C[C@]12CCC(=O)C=C1C[C@@H](Sc1ccc(N)cc1)[C@@H]1[C@@H]2CC[C@]2(C)C(=O)CC[C@@H]12,55.6%,Active,18 nM,95%
CCN(CC)c1ccc(CS[C@@H]2CC3=CC(=O)CC[C@]3(C)[C@H]3CC[C@]4(C)C(=O)CC[C@H]4[C@H]23)cc1,45.1%,–,–,42.3%
C[C@]12CCC(=O)C=C1C[C@@H](SCCCc1ccccc1)[C@@H]1[C@@H]2CC[C@]2(C)C(=O)CC[C@@H]12,68.4%,–,–,66.4%
COc1ccc(S[C@@H]2CC3=CC(=O)CC[C@]3(C)[C@H]3CC[C@]4(C)C(=O)CC[C@H]4[C@H]23)cc1,35.3%,–,–,64.9%
C[C@]12CCC(=O)C=C1C[C@@H](Sc1ccccc1)[C@@H]1[C@@H]2CC[C@]2(C)C(=O)CC[C@@H]12,45.3%,–,–,46.7%
CCN(CC)c1ccc(CS[C@H]2CC(=O)C=C3CC[C@@H]4[C@H](CC[C@]5(C)C(=O)CC[C@@H]45)[C@]32C)cc1,32.2%,–,–,36.3%
C[C@]12CCC(=O)C=C1C[C@@H](SCc1ccccc1)[C@@H]1[C@@H]2CC[C@]2(C)C(=O)CC[C@@H]12,66.7%,Active,69 nM,84.1%
COc1ccc(CS[C@@H]2CC3=CC(=O)CC[C@]3(C)[C@H]3CC[C@]4(C)C(=O)CC[C@H]4[C@H]23)cc1,64%,Active,31 nM,63%
C[C@@]12C(=CC(=O)C[C@@H]1Sc1ccccc1)CC[C@@H]1[C@@H]2CC[C@]2(C)C(=O)CC[C@@H]12,21.2%,–,–,24.2%
CCOC(=O)CS[C@@H]1CC2=CC(=O)CC[C@]2(C)[C@H]2CC[C@]3(C)C(=O)CC[C@H]3[C@H]12,–,–,–,72.4%
CCCCS[C@@H]1CC2=CC(=O)CC[C@]2(C)[C@H]2CC[C@]3(C)C(=O)CC[C@H]3[C@H]12,62.4%,Active,57 nM,74.1%
C[C@]12CCC(=O)C=C1C[C@@H](SCCc1ccccc1)[C@@H]1[C@@H]2CC[C@]2(C)C(=O)CC[C@@H]12,75.7%,Active,62 nM,82.8%
C[C@@]12C(=CC(=O)C[C@@H]1SCc1ccccc1)CC[C@@H]1[C@@H]2CC[C@]2(C)C(=O)CC[C@@H]12,20.8%,–,–,15.5%
